ChEMBL document CHEMBL3046678, “Isolation and characterization of new p-Terphenyls with antifungal, antibacterial, and antioxidant activities from halophilic actinomycete Nocardiopsis gilva YIM 90087” (2013)
In brackets after ≈: the same amount, converted by molar mass.

Key:
[1] = test system: Fusarium culmorum; test: Antifungal activity against Fusarium culmorum after 4 days by microdilution method; assay type: functional
Outline: (§1)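 Spores from 4-day-old cultures in PDB broth at 1 × 10^3 spores/mL, 96-well broth microdilution. Compounds in DMSO (final ≤5%), 2-fold serial dilutions 512–0.5 μg/mL. Incubated 28 °C, 4 days. DMSO negative control, nystatin positive control. Growth checked microscopically. MIC is the lowest concentration with complete inhibition. Experiments repeated three times.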

[2] = test system: Fusarium graminearum; test: Antifungal activity against Fusarium graminearum after 4 days by microdilution method; assay type: functional; outline: as §1
[3] = test system: Candida albicans; test: Antifungal activity against Candida albicans after 4 days by microdilution method; assay type: functional; outline: as §1
[4] = test system: Trichophyton verrucosum; test: Antifungal activity against Trichophyton verrucosum after 4 days by microdilution method; assay type: functional, organism-based; outline: as §1
[5] = test system: Aspergillus niger; test: Antifungal activity against Aspergillus niger after 4 days by microdilution method; assay type: functional, organism-based; outline: as §1
[6] = test system: Fusarium avenaceum; test: Antifungal activity against Fusarium avenaceum after 4 days by microdilution method; assay type: functional; outline: as §1
[7] = test system: Pyricularia oryzae; test: Antifungal activity against Magnaporthe oryzae after 4 days by microdilution method; assay type: functional; outline: as §1
[8] = test system: Staphylococcus aureus; test: Antibacterial activity against Staphylococcus aureus after 24 hr by microdilution method; assay type: functional
Outline: (§2)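 Bacteria from 18-h cultures in LB broth at 1 × 10^5 CFU/mL, 96-well broth microdilution. Compounds in DMSO (final ≤5%), 2-fold serial dilutions from 512 to 0.5 μg/mL. Incubated 37 °C for 24 h. DMSO-only negative control, kanamycin positive control. Growth read by microscope. MIC is the lowest concentration giving complete growth inhibition. Three repeats.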

[9] = test system: Bacillus subtilis; test: Antibacterial activity against Bacillus subtilis after 24 hr by microdilution method; assay type: functional
Outline: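 Bacteria grown 18 h, diluted in LB broth to 1 × 10^5 CFU/mL in 96-well microplates. Compounds in DMSO, 2-fold serial dilutions 512 to 0.5 μg/mL final, DMSO ≤5%. Incubated 37 °C for 24 h, growth checked by microscope. MIC = lowest concentration giving complete growth inhibition. DMSO negative control, kanamycin positive control, three repeats.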

[10] = test system: Escherichia coli; test: Antibacterial activity against Escherichia coli after 24 hr by microdilution method; assay type: functional; outline: as §2
[11] = Antioxidant activity assessed as ABTS radical scavenging activity at 1 mg/ml after 5 min by spectrophotometric analysis; assay type: functional
Outline: (§3)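 ABTS radical cation made from ABTS (7 mM) and potassium persulfate (2.45 mM), held 16 h in dark at room temperature, then 350 μL diluted to 25 mL with aqueous 80% EtOH. Sample added to 250 μL working solution, kept 5 min in dark at room temperature, A734 read. Scavenging % = [1 − (Ae − As)/Ac] × 100 against solvent control, triplicate.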

[12] = test system: Radical scavenging activity; test: Antioxidant activity assessed as DPPH radical scavenging activity at 2 mg/ml after 30 min by spectrophotometric analysis; assay type: functional
Outline: (§4)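 DPPH stock diluted 1:20 in EtOH; 290 μL of this mixed with 10 μL sample, EtOH as negative control, vitamin C as positive control. Kept 30 min in dark, absorbance read at 517 nm. Scavenging % = [1 − (Ae − As)/Ac] × 100, where As is sample blank absorbance. Triplicate.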

[13] = test system: Radical scavenging activity; test: Antioxidant activity assessed as DPPH radical scavenging activity at 0.8 mg/ml after 30 min by spectrophotometric analysis; assay type: functional; outline: as §4
[14] = Antioxidant activity assessed as ABTS radical scavenging activity at 0.16 mg/ml after 5 min by spectrophotometric analysis; assay type: functional; outline: as §3
[15] = Antioxidant activity assessed as superoxide anion radical scavenging activity at 5 mg/ml after 5 min by spectrophotometric analysis; assay type: functional
Outline: (§5)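 Superoxide made by non-enzymatic NADH–PMS system, detected by NBT reduction. 200 μL mix of 150 μM NBT and 234 μM NADH in 16 mM Tris-HCl pH 8.0, plus 10 μL sample. Reaction started with 100 μL of 30 μM PMS in the same buffer, 5 min at room temperature, A560 read. % = [1 − (Ae − As)/Ac] × 100, triplicate.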

[16] = Antioxidant activity assessed as ABTS radical scavenging activity at 2 mg/ml after 5 min by spectrophotometric analysis; assay type: functional; outline: as §3
[17] = test system: Radical scavenging activity; test: Antioxidant activity assessed as DPPH radical scavenging activity at 4 mg/ml after 30 min by spectrophotometric analysis; assay type: functional; outline: as §4
[18] = Antioxidant activity assessed as superoxide anion radical scavenging activity at 2 mg/ml after 5 min by spectrophotometric analysis; assay type: functional; outline: as §5
[19] = Antioxidant activity assessed as ABTS radical scavenging activity at 0.5 mg/ml after 5 min by spectrophotometric analysis; assay type: functional; outline: as §3

## NYSTATIN
[1]
  MIC: 1 µg/mL
[2]
  MIC: 4 µg/mL
[3]
  MIC: 4 µg/mL
[4]
  MIC: 4 µg/mL
[5]
  MIC: 8 µg/mL
[6]
  MIC: 1 µg/mL
[7]
  MIC: 8 µg/mL

## NC[C@H]1O[C@H](O[C@H]2[C@H](O)[C@@H](O[C@H]3O[C@H](CO)[C@@H](O)[C@H](N)[C@H]3O)[C@H](N)C[C@@H]2N)[C@H](O)[C@@H](O)[C@@H]1O [KANAMYCIN]
[8]
  MIC: 4 µg/mL (≈ 8.26 µM)
[9]
  MIC: 1 µg/mL (≈ 2.06 µM)
[10]
  MIC: 1 µg/mL (≈ 2.06 µM)

## COc1ccc(-c2cc(O)c(-c3ccc(OC)cc3)c(OC)c2OC)cc1
[1]; 96 h
  MIC: 128 µg/mL (≈ 349 µM)
[2]; 96 h
  MIC: 16 µg/mL (≈ 43.7 µM)
[3]; 96 h
  MIC: 32 µg/mL (≈ 87.3 µM)
[11]
  Activity: 68.6%
[6]; 96 h
  MIC: 8 µg/mL (≈ 21.8 µM)
[12]
  Activity: 54.9%
[9]
  MIC: 64 µg/mL (≈ 175 µM)

## O=C1O[C@H]([C@@H](O)CO)C(O)=C1O
[13]
  Activity: 43.9%
[14]
  Activity: 79.1%
[15]
  Activity: 75.5%

## COc1ccc(-c2c(OC)c(O)c(-c3ccc(OC)cc3)c3scnc23)cc1
[16]
  Activity: 28.4%
[17]
  Activity: 14.3%

## C[C@@H]1NC(=O)[C@H](Cc2c[nH]c3ccccc23)NC1=O
[16]
  Activity: 54.6%

## CO[C@@H]1[C@@H](OC(N)=O)[C@@H](O)[C@H](Oc2ccc3c(O)c(NC(=O)c4ccc(O)c(CC=C(C)C)c4)c(=O)oc3c2C)OC1(C)C [NOVOBIOCIN]
[8]
  MIC: 64 µg/mL (≈ 104 µM)
[18]
  Activity: 77.9%
[19]
  Activity: 78.2%
[12]
  Activity: 47.7%
[9]
  MIC: 16 µg/mL (≈ 26.1 µM)
[7]; 96 h
  MIC: 16 µg/mL (≈ 26.1 µM)
